Assay results pooled from the literature.
Each line is one published result; the experiments were not run side by side.
Target: Protein kinase C iota type (PRKCI, Homo sapiens, UniProt P41743)
Residues used in one study (P41743 1-596): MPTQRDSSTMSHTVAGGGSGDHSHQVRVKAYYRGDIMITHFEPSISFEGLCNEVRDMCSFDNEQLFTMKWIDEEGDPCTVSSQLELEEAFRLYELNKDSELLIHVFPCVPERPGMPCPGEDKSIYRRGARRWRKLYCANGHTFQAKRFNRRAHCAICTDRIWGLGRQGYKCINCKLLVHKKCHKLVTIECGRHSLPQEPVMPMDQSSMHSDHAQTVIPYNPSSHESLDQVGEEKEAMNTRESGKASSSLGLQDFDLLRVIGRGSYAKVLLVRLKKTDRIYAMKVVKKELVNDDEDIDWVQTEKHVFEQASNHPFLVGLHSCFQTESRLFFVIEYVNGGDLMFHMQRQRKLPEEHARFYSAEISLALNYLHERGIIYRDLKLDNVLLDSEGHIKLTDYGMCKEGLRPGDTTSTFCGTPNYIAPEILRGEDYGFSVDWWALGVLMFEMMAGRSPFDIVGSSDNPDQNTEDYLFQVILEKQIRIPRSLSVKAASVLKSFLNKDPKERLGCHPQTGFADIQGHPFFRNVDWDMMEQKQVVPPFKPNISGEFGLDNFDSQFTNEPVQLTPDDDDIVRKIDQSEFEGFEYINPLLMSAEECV

`CC(C)c1ccc(NC(=O)c2cccs2)c(-c2nc3ccccc3[nH]c2=O)c1` gave an activity vs control of 94% (enzyme activity, inhibitor; 1 µM).
The remaining binding of `O=C(NC[C@@H]1[C@H]2CN(C(=O)OCc3cc(C(F)(F)F)cc(C(F)(F)F)c3)C[C@@H]12)c1ccc2[nH]nnc2c1` is reported as 98% (cell-free assay, competition with immobilised ligand; 1 µM).
`CCCCNc1ncc2c(-c3ccc(F)cc3)nn(C[C@H]3CC[C@H](N)CC3)c2n1` gave an inhibition of -5.8% (target engagement in cells, inhibitor, chemoproteomics; 20 mM).
For `CC(C)(O)c1cncc(-c2nc3ccc(F)cc3n2C2CC2)c1`, the remaining binding was 89% (cell-free assay, competition with immobilised ligand; 1 µM).
For `CCN(CC)c1ccc(C2=NNC(=O)CC2C)cc1[N+](=O)[O-]` (stereo not drawn), the remaining activity was 108% (enzyme activity, inhibitor; 10 µM).
`CO[C@@H](C)c1c(Nc2ccc([C@@H](N(C)C(=O)C3CCS(=O)(=O)CC3)C(F)(F)F)cc2)cnc2cc(Cl)nn12` gave a remaining binding of 76% (cell-free assay, competition with immobilised ligand; 1 µM).
For `CNC(=O)c1cc(Oc2ccc(NC(=O)Nc3ccc(Cl)c(C(F)(F)F)c3)cc2)ccn1`, the inhibition was 9% (enzyme activity, inhibitor; 10 µM).
With `Cn1nc(C(=O)NCc2ccc(C(=O)O)cc2)cc1-c1ccc2[nH]ccc2c1` the remaining binding was 80% (cell-free assay, competition with immobilised ligand; 0.1 µM).
With `Cc1cc(NC(=O)c2cccc3cc(-c4cccc5[nH]nc(N)c45)ccc23)ccc1F` the activity vs control was 98% (enzyme activity, inhibitor; 0.1 µM).
The remaining binding of `COc1cc(-c2cn(C3CCc4c(F)cccc4N(CC(F)(F)F)C3=O)nn2)ccc1-n1cnc(C)c1` (stereo not drawn) is reported as 100% (cell-free assay, competition with immobilised ligand; 1 µM).
For `CN(C)C1CCN(CC#Cc2nn(C3CCCC3)c3nc(NCc4ccccc4)ncc23)C1` (stereo not drawn), the inhibition was 5% (enzyme activity, inhibitor, FRET; 1 µM).
The remaining signal of `O=C1Nc2ccc(Cl)cc2C1=Cc1cc(Cl)c(O)c(Cl)c1` is reported as 94.1% (cell-free assay; 0.5 µM).
The inhibition of `Cc1ccc(-n2nc(C(C)(C)C)cc2NC(=O)Nc2ccc(OCCN3CCOCC3)c3ccccc23)cc1` is reported as 3% (enzyme activity, inhibitor; 10 µM).
`Cc1ccc(C(=O)NCc2ccsc2)cc1C#Cc1cn(C(C)C)c2ncnc(N)c12` has an activity vs control of 96% (enzyme activity, inhibitor; 1 µM).
`CC(C)(C)c1nc(-c2cccc(NS(=O)(=O)c3c(F)cccc3F)c2F)c(-c2ccnc(N)n2)s1` has a remaining activity of 100% (enzyme activity, inhibitor, radiometric; 1 µM).
The remaining binding of `CCS(=O)(=O)c1cc2cc(C[C@@](O)(CC(C)(C)c3ccc(F)cc3C(N)=O)C(F)(F)F)[nH]c2cn1` is reported as 100% (cell-free assay, competition with immobilised ligand; 1 µM).
`CN1CC(Oc2cnc(C#N)cc2-c2ccn3nc(NC(=O)C4CC4)cc3c2)C1` gave an inhibition of -8% (enzyme activity, inhibitor; 1 µM).
For `O=C(Nc1cnn(-c2csc(C(=O)NC3COC3)c2)c1)Nc1ccccc1Cl`, the remaining activity was 95.5% (enzyme activity, inhibitor; 5 µM).
